≈ marks a conversion by molar mass, not a printed value. Calls of active or inactive are those of the source. The rule behind the calls is not given here.
How the values were obtained:
Candida parapsilosis = experiment: Antifungal activity against Candida parapsilosis ATCC 22019 after 24 hrs by serial dilution method; format: functional; details: Lodderomyces parapsilosis, ATCC 22019, 24 h
Candida albicans [1] = experiment: Antifungal activity against fluconazole-sensitive Candida albicans SC5314 after 24 hrs by serial dilution method; format: functional; details: SC5314, 24 h
Nannizzia gypsea = experiment: Antifungal activity against Microsporum gypseum Cmccfmza after 7 days by serial dilution method; format: functional; details: 168 h
Cryptococcus neoformans = experiment: Antifungal activity against Cryptococcus neoformans 32609 after 72 hrs by serial dilution method; format: functional; details: Cryptococcus neoformans, 32609, 72 h
Trichophyton rubrum = experiment: Antifungal activity against Trichophyton rubrum Cmccftla after 7 days by serial dilution method; format: functional; details: 168 h
Aspergillus fumigatus = experiment: Antifungal activity against Aspergillus fumigatus 07544 after 7 days by serial dilution method; format: functional; details: Aspergillus fumigatus, 07544, 168 h
Nakaseomyces glabratus = experiment: Antifungal activity against Candida glabrata 537 after 24 hrs by serial dilution method; format: functional; details: Nakaseomyces glabratus, 537, 24 h
Candida albicans [2] = experiment: Fungicidal activity against fluconazole-sensitive Candida albicans SC5314 at 32 ug/ml after 12 to 48 hrs; format: functional, organism-based
How it was run: (§1)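 Time-kill: C. albicans (SC5314 or 103) inoculated at 10^5 CFU/mL, untreated or with drug (2–32 μg/mL; fluconazole 32 μg/mL reference); CFU/mL counted after 0, 12, 24 and 48 h.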

Candida albicans [3] = experiment: Antifungal activity against fluconazole-sensitive Candida albicans SC5314 assessed as change in eburicol composition at 8 ug/ml after 24 hrs by GC-MS analysis relative to control; format: functional
How it was run: (§2)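 C. albicans SC5314 exposed to 8 μg/mL for 24 h, sterols analysed by GC-MS with cholesterol internal standard; each sterol expressed as % of total sterol fraction versus no-drug control; average of three independent experiments.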

Candida albicans [4] = experiment: Inhibition of hyphal growth of fluconazole-sensitive Candida albicans SC5314 at 8 ug/ml after 16 hrs by light microscopic analysis; format: functional, organism-based
How it was run: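 C. albicans SC5314 incubated in RPMI 1640 liquid medium at 37 °C for 16 h with or without drug (2–8 μg/mL); hyphal, pseudohyphal or yeast morphology scored microscopically against blank control.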

Candida albicans [5] = experiment: Antifungal activity against fluconazole-sensitive Candida albicans SC5314 assessed as abnormal cell shape at 8 ug/ml after 8 hrs by TEM analysis; format: functional, organism-based
How it was run: (§3)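 Transmission electron microscopy of C. albicans SC5314 cells exposed to 8 μg/mL drug for 8 h; untreated cells as reference; cell wall, membrane, cytoplasm and vacuole morphology inspected.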

Candida tropicalis = experiment: Antifungal activity against Candida tropicalis after 7 days by serial dilution method; format: functional; details: 168 h
Candida albicans [6] = experiment: Antifungal activity against fluconazole-resistant Candida albicans 07109 after 24 hrs by serial dilution method; format: functional; details: Candida albicans, 07109, 24 h
Candida albicans [7] = experiment: Antifungal activity against fluconazole-sensitive Candida albicans SC5314 assessed as change in obtusifoliol composition at 8 ug/ml after 24 hrs by GC-MS analysis relative to control; format: functional; how it was run: as §2
Candida albicans [8] = experiment: Inhibition of biofilm formation of fluconazole-sensitive Candida albicans SC5314 at 64 ug/ml after 48 hrs by XTT assay relative to control; format: functional
How it was run: (§4)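 Biofilm formation by C. albicans SC5314 or 103 in presence of 2–64 μg/mL drug (fluconazole 64 μg/mL reference); quantified by XTT reduction as % of blank control; mean ± standard deviation of three independent experiments, ANOVA and Student t test.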

Candida albicans [9] = experiment: Antifungal activity against fluconazole-sensitive Candida albicans SC5314 assessed as change in ergosterol composition at 8 ug/ml after 24 hrs by GC-MS analysis (reference value: 90%); format: functional; how it was run: as §2
Candida albicans [10] = experiment: Antifungal activity against fluconazole-sensitive Candida albicans SC5314 assessed as cell membrane damage at 8 ug/ml after 8 hrs by TEM analysis; format: functional, organism-based; how it was run: as §3
Candida albicans [11] = experiment: Fungicidal activity against fluconazole-sensitive Candida albicans SC5314 assessed as reduction in fungi density after 24 hrs; format: functional, organism-based; how it was run: as §1
Candida albicans [12] = experiment: Antifungal activity against fluconazole-resistant Candida albicans 805 after 24 hrs by serial dilution method; format: functional; details: Candida albicans, 805, 24 h
Candida albicans [13] = experiment: Antifungal activity against fluconazole-resistant Candida albicans 100 after 24 hrs by serial dilution method; format: functional; details: Candida albicans, 100, 24 h
Candida albicans [14] = experiment: Inhibition of biofilm formation of fluconazole-resistant Candida albicans 103 at 64 ug/ml after 48 hrs by XTT assay; format: functional, organism-based; how it was run: as §4
Pichia kudriavzevii = experiment: Antifungal activity against Candida krusei 0710397 after 7 days by serial dilution method; format: functional; details: Pichia kudriavzevii, 0710397, 168 h
Candida albicans [15] = experiment: Antifungal activity against fluconazole-sensitive Candida albicans SC5314 assessed as change in sterol composition at 8 ug/ml after 24 hrs by GC-MS analysis (reference value: 8.5%); format: functional; how it was run: as §2
Candida albicans [16] = experiment: Antifungal activity against fluconazole-resistant Candida albicans 103 after 24 hrs by serial dilution method; format: functional; details: Candida albicans, 103, 24 h
Candida albicans [17] = experiment: Antifungal activity against fluconazole-sensitive Candida albicans SC5314 assessed as change in lanosterol composition at 8 ug/ml after 24 hrs by GC-MS analysis (reference value: 1.5%); format: functional; how it was run: as §2

| Structure (SMILES) | MIC80 (Candida parapsilosis) [µg/mL] | MIC80 (Candida albicans [1]) [µg/mL] | MIC80 (Nannizzia gypsea) [µg/mL] | MIC80 (Cryptococcus neoformans) [µg/mL] | MIC80 (Trichophyton rubrum) [µg/mL] | MIC80 (Aspergillus fumigatus) [µg/mL] | MIC80 (Nakaseomyces glabratus) [µg/mL] | also measured |
| --- | --- | --- | --- | --- | --- | --- | --- | --- |
| CN1CCc2c(c3cc(Cl)ccc3n2C(=O)c2cccc(Cl)c2)C1 | 64 (≈ 178 µM) | > 64 | > 64 | 32 (≈ 89.1 µM) | > 64 | > 64 | 32 (≈ 89.1 µM) |  |
| CN1CCc2c(c3cc(Cl)ccc3n2CC(O)c2ccccc2)C1 (configuration not stated) | 64 (≈ 188 µM) | > 64 | 32 (≈ 93.9 µM) | 32 (≈ 93.9 µM) | > 64 | > 64 | 32 (≈ 93.9 µM) |  |
| CN1CCc2c(c3cc(Cl)cc(Cl)c3n2CCCOc2ccc(Cl)cc2)C1 | > 64 | > 64 | 16 (≈ 37.8 µM) | 16 (≈ 37.8 µM) | > 64 | > 64 | > 64 |  |
| COc1ccc2c(c1)c1c(n2CCCOc2ccc(Cl)cc2)CCN(C)C1 | 32 (≈ 83.1 µM) | 32 (≈ 83.1 µM) | 8 (≈ 20.8 µM) | 8 (≈ 20.8 µM) | 8 (≈ 20.8 µM) | 32 (≈ 83.1 µM) | > 64 |  |
| Cc1ccc2c3c(n(CCCOc4ccc(Cl)cc4)c2c1)CCN(C)C3 | 16 (≈ 43.4 µM) | 32 (≈ 86.7 µM) | 8 (≈ 21.7 µM) | 8 (≈ 21.7 µM) | 8 (≈ 21.7 µM) | 16 (≈ 43.4 µM) | 16 (≈ 43.4 µM) |  |
| Cc1ccc2c(c1)[C@@H]1CN(C)CC[C@@H]1N2C(=O)c1ccc2ccccc2c1 | 16 (≈ 44.9 µM) | 32 (≈ 89.8 µM) | 32 (≈ 89.8 µM) | 8 (≈ 22.4 µM) | 16 (≈ 44.9 µM) | > 64 | > 64 | Activity (Candida albicans [2]): Active |
| CN1CCc2c(c3cc(Cl)ccc3n2CC#N)C1 | > 64 | > 64 | 64 (≈ 246 µM) | 64 (≈ 246 µM) | > 64 | > 64 | > 64 |  |
| CN1CCc2c(c3cc(Cl)ccc3n2CCCOc2ccc(Cl)cc2)C1 | 16 (≈ 41.1 µM) | 64 (≈ 164 µM) | 16 (≈ 41.1 µM) | 8 (≈ 20.5 µM) | > 64 | > 64 | 16 (≈ 41.1 µM) |  |
| CN1CCc2c(c3cc(Cl)ccc3n2Cc2ccccc2)C1 | 64 (≈ 206 µM) | 64 (≈ 206 µM) | 16 (≈ 51.5 µM) | 32 (≈ 103 µM) | 16 (≈ 51.5 µM) | 64 (≈ 206 µM) | 32 (≈ 103 µM) |  |
| C#CCn1c2c(c3cc(Cl)ccc31)CN(C)CC2 | 64 (≈ 247 µM) | > 64 | 32 (≈ 124 µM) | 32 (≈ 124 µM) | > 64 | > 64 | 64 (≈ 247 µM) |  |
| CN1CCc2c(c3cc(Cl)ccc3n2C(=O)c2ccccc2Br)C1 | 64 (≈ 159 µM) | > 64 | > 64 | > 64 | > 64 | > 64 | > 64 |  |
| CN1CCc2c(c3cc(Cl)ccc3n2C(=O)c2ccc(Cl)cc2)C1 | 64 (≈ 178 µM) | > 64 | > 64 | 32 (≈ 89.1 µM) | 32 (≈ 89.1 µM) | > 64 | 32 (≈ 89.1 µM) |  |
| OC(Cn1cncn1)(Cn1cncn1)c1ccc(F)cc1F [FLUCONAZOLE] | 2 (≈ 6.53 µM) | 0.5 (≈ 1.63 µM) | 1 (≈ 3.27 µM) | 2 (≈ 6.53 µM) | 4 (≈ 13.1 µM) | > 64 | 0.5 (≈ 1.63 µM) | Activity (Candida albicans [3]): 82.2%; growth inhibition (GI) (Candida albicans [4]): inactive; Activity (Candida albicans [5]): Active; MIC80 (Candida tropicalis): 1 µg/mL (≈ 3.27 µM); MIC80 (Candida albicans [6]): > 1020 µg/mL; Activity (Candida albicans [7]): 6.5%; inhibition (Candida albicans [8]): inactive; Activity (Candida albicans [9]): 0.6%; Activity (Candida albicans [10]): Active; Activity (Candida albicans [11]): inactive; MIC80 (Candida albicans [12]): > 1020 µg/mL; MIC80 (Candida albicans [13]): > 1020 µg/mL; inhibition (Candida albicans [14]): inactive; MIC80 (Pichia kudriavzevii): 4 µg/mL (≈ 13.1 µM); Activity (Candida albicans [15]): 4.8%; MIC80 (Candida albicans [16]): 4 µg/mL (≈ 13.1 µM); Activity (Candida albicans [17]): 5.9%; Activity (Candida albicans [2]): Active |
| CN1CCc2c(c3cc(Cl)ccc3n2C(=O)Cc2ccccc2)C1 | > 64 | > 64 | > 64 | > 64 | > 64 | > 64 | > 64 |  |

Reference: ChEMBL document CHEMBL3286225, “Novel carboline derivatives as potent antifungal lead compounds: design, synthesis, and biological evaluation” (ACS Med Chem Lett, 2014)
